Assay results reported in ChEMBL document CHEMBL4346697, “Probing structural requirements for human topoisomerase I inhibition by a novel N1-Biphenyl fluoroquinolone” (Eur J Med Chem, 2019).
Calls of active or inactive are those of the source. The calls are words filed in the database; no cut-off is given here.

Columns and labels:
[1] = target: T1, DNA topoisomerase 1 (Homo sapiens, UniProt P11387); assay: Inhibition of human topoisomerase 1 using supercoiled pBR322 plasmid DNA as substrate after 15 mins by ethidium bromide staining based agarose gel electrophoresis method
T1 sequence (P11387 whole entry): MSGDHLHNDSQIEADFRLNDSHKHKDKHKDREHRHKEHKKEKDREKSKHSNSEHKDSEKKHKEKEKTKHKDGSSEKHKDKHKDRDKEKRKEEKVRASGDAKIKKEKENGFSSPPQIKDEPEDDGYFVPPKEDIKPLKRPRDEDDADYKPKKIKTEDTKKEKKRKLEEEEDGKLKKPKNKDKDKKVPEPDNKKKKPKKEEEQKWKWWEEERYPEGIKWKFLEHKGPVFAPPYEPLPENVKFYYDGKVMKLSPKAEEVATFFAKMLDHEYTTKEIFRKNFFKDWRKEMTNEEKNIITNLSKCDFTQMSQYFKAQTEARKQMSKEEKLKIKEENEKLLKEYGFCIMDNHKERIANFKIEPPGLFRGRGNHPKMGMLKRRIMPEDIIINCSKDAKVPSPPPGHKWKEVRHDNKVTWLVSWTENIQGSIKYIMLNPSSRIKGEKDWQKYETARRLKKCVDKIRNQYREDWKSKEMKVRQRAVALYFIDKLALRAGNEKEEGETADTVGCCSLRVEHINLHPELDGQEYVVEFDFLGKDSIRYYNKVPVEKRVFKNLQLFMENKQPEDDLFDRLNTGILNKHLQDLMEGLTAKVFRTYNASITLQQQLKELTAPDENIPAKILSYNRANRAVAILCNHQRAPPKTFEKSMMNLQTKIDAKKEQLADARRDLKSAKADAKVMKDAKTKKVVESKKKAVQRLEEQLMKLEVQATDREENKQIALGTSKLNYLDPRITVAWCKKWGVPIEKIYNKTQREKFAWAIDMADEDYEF
Outline: (§1)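 hTopo I (1 unit) relaxed 0.3 μg supercoiled plasmid in 50 mM Tris-HCl pH 7.5, 100 mM NaCl, 10 mM MgCl2, 1 mM DTT, 50 μg/ml BSA with varied compound concentrations, at 37°C for 15 min.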

[2] = target: T2, DNA topoisomerase 1 (Homo sapiens) (UniProt P11387); assay: Inhibition of human topoisomerase 1 at 200 uM using supercoiled pBR322 plasmid DNA as substrate after 15 mins by ethidium bromide staining based agarose gel electrophoresis method relative to control; outline: as §1
T2 sequence (whole entry): T1 sequence (P11387 whole entry)

[3] = tested on: Panel NCI-60 (60 carcinoma cell lines); assay: Antiproliferative activity against human NCI60 cells; assay type: functional
[4] = tested on: Calf thymus DNA; assay: Binding affinity to calf thymus DNA assessed as bathochromic shift at 25 uM by fluorescence spectra analysis; assay type: nucleic-acid assay; details: Bos taurus
Outline: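 Compound at 25 μM, with calf thymus DNA at 0 or 400 μM, in 10 mM Tris-HCl pH 7.4 at room temperature; final DMSO ≤5%. Emission spectra were recorded from 320–600 nm to look for a bathochromic shift. DNA was dissolved in the same buffer, checked by A260/A280 (1.8–1.9) and quantified at 260 nm (ε 6600 M−1 cm−1 per nucleotide).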

[5] = Binding affinity to d(CCTTACGTGCATAGTCATTCATGACCG) dsDNA (unknown origin) assessed as bathochromic shift at 25 uM by fluorescence spectra analysis
Outline: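 The 27-bp duplex was made by annealing complementary strands 1:1 at 95°C for 2 min, then cooling to room temperature. Compound at 25 μM, with dsDNA at 0–200 μM, in 10 mM Tris-HCl pH 7.4 at room temperature; DMSO ≤5% final. Spectra and intensity were read after blank subtraction, normalized to the no-DNA signal; technical replicates, n=3.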

| IC50 [1] | Structure (SMILES) | other results |
| --- | --- | --- |
| 72.8 µM | NCCNc1cc2c(cc1F)c(=O)c(C(=O)O)cn2Cc1ccc(-c2ccccc2)cc1 | – |
| 35.9 µM | COc1c(N2CC[C@@H](CN)C2)c(F)cc2c(=O)c(C(=O)NO)cn(Cc3ccc(-c4ccccc4)cc3)c12 | – |
| > 200 µM | CC(c1nc(-c2ccncc2)no1)n1cc(C(=O)O)c(=O)c2cc(F)c(N3CC[C@@H](CN)C3)cc21 (some centres undefined) | inhibition [2]: 10% |
| 69.6 µM | NC[C@@H]1CCN(c2cc3c(cc2F)c(=O)c(C(=O)O)cn3Cc2ccc(-c3ccc(F)cc3)cc2)C1 | – |
| 60.9 µM | COc1c(N2CC[C@@H](CN)C2)c(F)cc2c(=O)c(C(=O)O)cn(Cc3ccc(-c4ccc(F)cc4)cc3)c12 | – |
| – | COc1c(F)c(F)cc2c(=O)c(C(=O)O)cn(Cc3ccc(-c4ccccc4)cc3)c12 | inhibition [2]: inactive |
| 61 µM | NC[C@@H]1CCN(c2ccc3c(=O)c(C(=O)O)cn(Cc4ccc(-n5cccn5)cc4)c3c2)C1 | – |
| 61.2 µM | NC[C@@H]1CCN(c2ccc3c(=O)c(C(=O)O)cn(Cc4ccc(-c5ccccc5)cc4)c3c2)C1 | – |
| 91.6 µM | NC[C@@H]1CCN(c2cc3c(cc2F)c(=O)c(C(=O)O)cn3Cc2ccc(-n3cccn3)cc2)C1 | – |
| > 200 µM | COc1c(NCCN)c(F)cc2c(=O)c(C(=O)O)cn(Cc3ccc(-c4ccccc4)cc3)c12 | inhibition [2]: 10% |
| 187 µM | O=C(O)c1cn(Cc2ccc(-n3cccn3)cc2)c2cc(NC[C@H]3CCNC3)c(F)cc2c1=O | – |
| 33.3 µM | O=C(O)c1cn(Cc2ccc(-c3ccccc3)cc2)c2cc(N3CC4CNCC4C3)c(F)cc2c1=O (centres undefined) | – |
| – | COc1c(N2CC[C@@H](CN)C2)c(F)cc2c(=O)c(C(=O)O)cn(Cc3ccc4ccccc4c3)c12 | GI50 [3]: 3.1 µM |
| 100 µM | O=C(O)c1cn(Cc2ccc(-c3ccccc3)cc2)c2cc(NC[C@H]3CCNC3)c(F)cc2c1=O | – |
| 63.6 µM | N[C@@H]1CCN(c2cc3c(cc2F)c(=O)c(C(=O)O)cn3Cc2ccc(-c3ccccc3)cc2)C1 | – |
| 63.6 µM | CNCCCNc1cc2c(cc1F)c(=O)c(C(=O)O)cn2Cc1ccc(-c2ccccc2)cc1 | – |
| > 200 µM | CNC[C@@H]1CCN(c2cc3c(cc2F)c(=O)c(C(=O)O)cn3Cc2ccc(-n3cccn3)cc2)C1 | inhibition [2]: 10% |
| 58.6 µM | COc1c(N2CC[C@@H](N)C2)c(F)cc2c(=O)c(C(=O)O)cn(Cc3ccc(-c4ccc(F)cc4)cc3)c12 | – |
| 71.4 µM | COC(=O)c1cn(Cc2ccc(-c3ccccc3)cc2)c2c(OC)c(N3CC[C@@H](CN)C3)c(F)cc2c1=O | – |
| 168 µM | CNC[C@@H]1CCN(c2cc3c(cc2F)c(=O)c(C(=O)O)cn3Cc2ccc(-c3ccccc3)cc2)C1 | – |
| 31.3 µM | O=C(O)c1cn(Cc2ccc(-n3cccn3)cc2)c2cc(N3C[C@H]4CCNC[C@H]4C3)c(F)cc2c1=O | – |
| > 200 µM | CNCCCCNc1c(F)cc2c(=O)c(C(=O)O)cn(Cc3ccc(-c4ccccc4)cc3)c2c1OC | inhibition [2]: 10% |

| IC50 [1] | Structure (SMILES) | other results |
| --- | --- | --- |
| 173 µM | O=C(O)c1cn(Cc2ccc(-n3cccn3)cc2)c2cc(N3CC4CNCC4C3)c(F)cc2c1=O (centres undefined) | – |
| 34.8 µM | CN[C@@H]1CCN(c2cc3c(cc2F)c(=O)c(C(=O)O)cn3Cc2ccc(-c3ccccc3)cc2)C1 | – |
| 88.3 µM | CNCCCCNc1cc2c(cc1F)c(=O)c(C(=O)O)cn2Cc1ccc(-c2ccccc2)cc1 | – |
| 92.2 µM | COc1c(N2CC[C@@H](N)C2)c(F)cc2c(=O)c(C(=O)O)cn(Cc3ccc(-c4ccccc4)cc3)c12 | – |
| 61 µM | O=C(O)c1cn(Cc2ccc(-c3ccccc3)cc2)c2cc(N3C[C@H]4CCNC[C@H]4C3)c(F)cc2c1=O | – |
| – | O=C(O)c1cn(Cc2ccc(-n3cccn3)cc2)c2cc(NC[C@@H]3CCNC3)c(F)cc2c1=O | inhibition [2]: 10% |
| 184 µM | COc1c(N2CC[C@@H](CN)C2)c(F)cc2c(=O)c(C(N)=O)cn(Cc3ccc(-c4ccccc4)cc3)c12 | – |
| 101 µM | CNCCCNc1c(F)cc2c(=O)c(C(=O)O)cn(Cc3ccc(-c4ccccc4)cc3)c2c1OC | – |
| – | COc1c(N2CC[C@@H](CN)C2)c(F)cc2c(=O)c(C(=O)O)cn(Cc3ccc(-c4ccccc4)cc3)c12 | GI50 [3]: 1.9 µM; Activity [4]: inactive; Activity [5]: inactive |
| 15.6 µM | NC[C@@H]1CCN(c2cc3c(cc2F)c(=O)c(C(=O)O)cn3Cc2ccc(-c3ccccc3)cc2)C1 | Activity [4]: inactive; Activity [5]: inactive |
| > 200 µM | COc1c(N2CC[C@@H](CN)C2)c(F)cc2c(=O)c(C(=O)O)cn(Cc3ccc(-n4cccn4)cc3)c12 | inhibition [2]: 10% |
| 104 µM | O=C(O)c1cn(Cc2ccc(-c3ccccc3)cc2)c2cc(NC[C@@H]3CCNC3)c(F)cc2c1=O | – |
| > 200 µM | CNCCNc1c(F)cc2c(=O)c(C(=O)O)cn(Cc3ccc(-c4ccccc4)cc3)c2c1OC | inhibition [2]: 10% |
| > 200 µM | COc1c(N2CC[C@@H](CO)C2)c(F)cc2c(=O)c(C(=O)O)cn(Cc3ccc(-c4ccccc4)cc3)c12 | inhibition [2]: 10% |
| > 200 µM | CNCCNc1cc2c(cc1F)c(=O)c(C(=O)O)cn2Cc1ccc(-c2ccccc2)cc1 | inhibition [2]: 10% |
| > 200 µM | COc1c(N2CC[C@@H](C(N)=O)C2)c(F)cc2c(=O)c(C(=O)O)cn(Cc3ccc(-c4ccccc4)cc3)c12 | inhibition [2]: 10% |
| 58.3 µM | NC[C@@H]1CCN(c2cc3c(cc2F)c(=O)c(C(=O)O)cn3Cc2cc(-c3ccccc3)no2)C1 | – |
| – | CNC(=O)c1cn(Cc2ccc(-c3ccccc3)cc2)c2c(OC)c(NC)c(F)cc2c1=O | inhibition [2]: inactive |
| > 200 µM | NC[C@@H]1CCN(c2cc3c(cc2F)c(=O)c(C(=O)O)cn3Cc2nc(-c3ccncc3)no2)C1 | inhibition [2]: 10% |
| 57.7 µM | CN[C@@H]1CCN(c2c(F)cc3c(=O)c(C(=O)O)cn(Cc4ccc(-c5ccccc5)cc4)c3c2OC)C1 | – |
| 155 µM | CNC[C@@H]1CCN(c2c(F)cc3c(=O)c(C(=O)O)cn(Cc4ccc(-c5ccccc5)cc4)c3c2OC)C1 | – |
| 178 µM | COc1c(N2CC[C@@H](CN)C2)c(F)cc2c(=O)c(C(=O)O)cn(Cc3cc(-c4ccccc4)no3)c12 | – |

| Structure (SMILES) | IC50 [1] | other results |
| --- | --- | --- |
| CNC(=O)c1cn(Cc2ccc(-c3ccccc3)cc2)c2c(OC)c(N3CC[C@@H](CN)C3)c(F)cc2c1=O | 82.1 µM | – |
